{
  "source": "paper PMC5704914",
  "about": "(Biochemistry, 2017)",
  "tested_on": "α11.2 AAs 1506-1871",
  "assay": "Yeast two-hybrid interaction of α-actinin-1 fragments with α11.2 C-terminus",
  "type": "binding, rabbit",
  "conditions": "α-actinin-1 prey in pGADT7; X-α-Gal",
  "outline": "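Bait plasmids (α11.2 C-terminal fragments) and α-actinin-1 full-length or fragment prey (Gal4 activation domain, pGADT7) were co-transformed into Y2H Gold yeast. Co-transformants were selected on Leu−/Trp− plates with X-α-Gal, then colonies were replated onto Leu/Trp/His/Ade quadruple-dropout plates plus X-α-Gal to score interaction.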",
  "data": [
    {"molecule": "SR234EF: C-terminal four EF hands preceded by three spectrin repeats of α-actinin-1 (AAs 391-892) (protein, left off: Gal4 activation domain, end not stated, kept) RLDHLAEKFRQKASIHEAWTDGKEAMLRQKDYETATLSEIKALLKKHEAFESDLAAHQDRVEQIAAIAQELNELDYYDSPSVNARCQKICDQWDNLGALTQKRREALERTEKLLETIDQLYLEYAKRAAPFNNWMEGAMEDLQDTFIVHTIEEIQGLTTAHEQFKATLPDADKERLAILGIHNEVSKIVQTYHVNMAGTNPYTTITPQEINGKWDHVRQLVPRRDQALTEEHARQQHNERLRKQFGAQANVIGPWIQTKMEEIGRISIEMHGTLEDQLSHLRQYEKSIVNYKPKIDQLEGDHQLIQEALIFDNKHTNYTMEHIRVGWEQLLTTIARTINEVENQILTRDAKGISQEQMNEFRASFNHFDRDHSGTLGPEEFKACLISLGYDIGNDPQGEAEFARIMSIVDPNRLGVVTFQAFIDFMSRETADTDTADQVMASFKILAGDKNYITMDELRRELPPDQAEYCIARMAPYTGPDSVPGALDYMSFSTALYGESDL", "values": [
      {"measurement": "interaction of α-actinin-1 polypeptide with α11.2 AAs 1506-1871 (Y2H)", "value": "consistently strong interaction readouts"}
    ]}
  ]
}
